Test results taken from ChEMBL document CHEMBL1138733, “Chimeric cyclodepsipeptides as mimetics for the anthelmintic PF1022A” (2004).

Tests used:
Haemonchus contortus [1] = experiment: anthelmintic activity as the eggs per gram of faeces in sheep infected with 5000 Haemonchus contortus L3 larvae at 0.01 mg/kg
Haemonchus contortus [2] = experiment: anthelmintic activity as the percent reduction in faecal egg count in sheep infected with 5000 Haemonchus contortus L3 larvae at 0.01 mg/kg
Bos taurus [3] = experiment: anthelmintic activity as the percent reduction in faecal egg count in sheep infected with 5000 Haemonchus contortus L3 larvae at 0.1 mg/kg; format: functional, Ovis aries, Feces
In short: (§1)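 Merino or Schwarzkopf sheep (25–35 kg) infected with 5000 H. contortus L3, dosed after the pre-patency period, orally in gelatine capsules or intravenously. Faecal egg counts by Wetzel-modified McMaster method, per gram of fresh faeces, at regular intervals before and after treatment. Activity as eggs per gram and percent reduction versus pretreatment. Untreated controls sampled at matching times.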

Bos taurus [4] = experiment: anthelmintic activity as the eggs per gram of faeces in sheep infected with 5000 Haemonchus contortus L3 larvae at 0.1 mg/kg; format: functional, Ovis aries, Feces
In short: as §1

Compound | Activity (Haemonchus contortus [1]) [eggs/g] | Reduction (Haemonchus contortus [2]) [%] | Reduction (Bos taurus [3]) [%] | Activity (Bos taurus [4]) [eggs/g]
CC(C)C[C@H]1C(=O)N[C@H]2CCC3SC[C@@H](C(=O)O[C@H](C)C(=O)N(C)[C@@H](CC(C)C)C(=O)O[C@H](Cc4ccccc4)C(=O)N(C)[C@@H](CC(C)C)C(=O)O[C@H](C)C(=O)N1C)N3C2=O (stereo partly drawn) | 83 | 95 | – | –
CC(C)C[C@H]1C(=O)O[C@H](Cc2ccccc2)C(=O)N(C)[C@@H](CC(C)C)C(=O)O[C@H](C)C(=O)N(C)[C@@H](CC(C)C)C(=O)O[C@H](Cc2ccccc2)C(=O)N(C)[C@@H](CC(C)C)C(=O)O[C@H](C)C(=O)N1C | 573 | 43 | 100 | 0
CC(C)C[C@H]1C(=O)O[C@H](Cc2ccccc2)C(=O)N(C)[C@@H](CC(C)C)C(=O)O[C@H](C)C(=O)N(C)[C@@H](CC(C)C)C(=O)N2CCC[C@@H]2C(=O)N2CCC[C@H]2C(=O)O[C@H](C)C(=O)N1C | 50 | 98 | – | –
